Assay results: ChEMBL document CHEMBL1949610, “Selection of cyclic-peptide inhibitors targeting Aurora kinase A: problems and solutions” (Bioorg Med Chem, 2011)
Activity calls are given as the source filed them. The calls are words filed in the database; no cut-off is given here. Positions of bridges follow the written chain, without caps; N, C: chain ends. Residues, ends and D or L forms follow the SMILES beside them.

Columns and labels:
[1] = target: Dual specificity protein kinase CLK2 (Homo sapiens) (UniProt P49760); assay: Inhibition of CLK2 assessed as [gamma-33P]ATP incorporation into AKRRRLSSLRA substrate at 10 uM after 40 mins by liquid scintillation counting
Dual specificity protein kinase CLK2 (Homo sapiens), sequence (P49760 whole entry, looked up): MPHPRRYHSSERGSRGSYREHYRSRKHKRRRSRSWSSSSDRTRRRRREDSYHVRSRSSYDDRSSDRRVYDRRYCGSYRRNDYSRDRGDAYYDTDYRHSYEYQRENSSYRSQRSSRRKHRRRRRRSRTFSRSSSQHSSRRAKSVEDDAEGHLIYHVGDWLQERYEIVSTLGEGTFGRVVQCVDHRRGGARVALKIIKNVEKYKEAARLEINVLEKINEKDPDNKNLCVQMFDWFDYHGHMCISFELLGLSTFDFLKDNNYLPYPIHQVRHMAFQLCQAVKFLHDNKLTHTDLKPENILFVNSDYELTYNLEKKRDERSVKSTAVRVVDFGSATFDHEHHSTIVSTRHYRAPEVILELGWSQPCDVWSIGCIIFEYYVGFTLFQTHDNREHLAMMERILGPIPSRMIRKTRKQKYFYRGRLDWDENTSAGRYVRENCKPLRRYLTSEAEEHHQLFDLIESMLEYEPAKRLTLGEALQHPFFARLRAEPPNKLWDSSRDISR

[2] = Inhibition of PKA assessed as [gamma-33P]ATP incorporation into kemptide substrate at 10 uM after 40 mins by liquid scintillation counting
[3] = target: T1, Aurora kinase A (Homo sapiens) (UniProt O14965); assay: Inhibition of human aurora A assessed as [gamma-33P]ATP incorporation into kemptide substrate at 10 uM after 40 mins by liquid scintillation counting
T1 sequence (whole entry): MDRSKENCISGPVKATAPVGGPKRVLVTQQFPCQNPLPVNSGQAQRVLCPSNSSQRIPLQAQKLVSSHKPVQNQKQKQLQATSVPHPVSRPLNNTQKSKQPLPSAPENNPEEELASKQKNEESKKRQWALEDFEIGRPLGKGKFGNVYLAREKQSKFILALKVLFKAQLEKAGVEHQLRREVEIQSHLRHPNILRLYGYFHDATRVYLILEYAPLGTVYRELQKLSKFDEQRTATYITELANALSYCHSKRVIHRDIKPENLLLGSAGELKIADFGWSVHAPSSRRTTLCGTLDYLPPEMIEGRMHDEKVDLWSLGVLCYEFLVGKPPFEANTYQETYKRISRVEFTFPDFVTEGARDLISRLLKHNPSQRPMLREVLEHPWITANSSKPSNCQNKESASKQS

[4] = target: T1, Aurora kinase A (Homo sapiens); assay: Competitive inhibition of human aurora A using kemptide as a substrate by double reciprocal plot analysis
In short: (§1)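 Kinetics run in duplicate: 0.5 nM Aurora A, 100 μM [γ-³²P]ATP, Kemptide at 25, 50 and 200 μM, inhibitor at 0, 10 and 50 μM, in 20 mM MOPS, 10 mM MgCl, pH 7, 0.01% BSA, 2.5% DMSO. Data shown as double-reciprocal plots and fit to competitive, noncompetitive, mixed and uncompetitive models.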

[5] = target: T1, Aurora kinase A (Homo sapiens); assay: Un-competitive inhibition of human aurora A using kemptide as substrate by double reciprocal plot analysis; in short: as §1
Aurora kinase A = target: T2, Aurora kinase A (Homo sapiens, UniProt O14965); assay: Mixed type inhibition of human aurora A using kemptide as a substrate by double reciprocal plot analysis; in short: as §1
T2 sequence (O14965 whole entry): T1 sequence (whole entry)

SMILES	inhibition [1]	inhibition [2]	inhibition [3]	Kic [4] [µM]	Kiuc [5] [µM]	Ki (Aurora kinase A) [µM]
CC(C)C[C@@H]1NC(=O)[C@H](Cc2ccccc2)NC(=O)[C@H](CCCNC(=N)N)NC(=O)[C@@H]2CCCN2C(=O)[C@@H](N)CSSC[C@@H](C(=O)NCC(N)=O)NC(=O)[C@H](Cc2c[nH]c3ccccc23)NC(=O)[C@@H]2CCCN2C1=O (H-CPRFLPWCG-NH2; disulfide 1-8)	inactive	inactive	Active	–	–	–
CC(C)C[C@@H]1NC(=O)[C@H](Cc2c[nH]c3ccccc23)NC(=O)[C@H](Cc2c[nH]c3ccccc23)NC(=O)[C@@H]2CCCN2C(=O)[C@H](CCCNC(=N)N)NC(=O)[C@H]([C@@H](C)O)NC(=O)[C@@H](N)CSSC[C@@H](C(=O)NCC(N)=O)NC1=O (H-CTRPWWLCG-NH2; disulfide 1-8)	inactive	inactive	Active	10.4	17.6	27.2
